Source: ChEMBL document CHEMBL1130127, “Synthesis, photophysical properties, in vivo photosensitizing efficacy, and human serum albumin binding properties of some novel bacteriochlorins” (J Med Chem, 1997)
Values belong to the compound of their own block, whether it stands above or below them. Calls of active or inactive are those of the source. The calls are words filed in the database; no cut-off is given here.

Experiments:
[1] = tested on: Mus musculus; assay: The compound was tested in vivo for photosensitizing efficacy in DBA/2 Mice transplanted with SMT/F tumors and the activity is expressed as % response (26-30 days) 3 hours post injection at 5.0 mg/kg concentration; No response; assay type: functional, organism-based; parameters: dose 5 mg/kg
Outline: (§1)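 Female DBA/2 HA-DD mice, 5-7 weeks old. A 1 mm SMT-F tumor piece from a donor was trocar-implanted subcutaneously in the axilla. At about 5 mm tumor diameter, sensitizer in 1% Tween 80/water was given iv; dose was based on extinction coefficient. At 3 or 24 h after injection, restrained mice had the tumor lit with 135 J/cm2 laser light at the in vivo long-wavelength maximum. Tumor response was followed to day 30; six mice/group.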

[2] = tested on: Mus musculus; assay: The compound was tested in vivo for photosensitizing efficacy in DBA/2 Mice at (1-5 days) 3 hours post injection at 5.0 mg/kg concentration; No response; assay type: functional, organism-based; parameters: dose 5 mg/kg; outline: as §1
[3] = tested on: Mus musculus; assay: The compound was tested in vivo for photosensitizing efficacy in DBA/2 Mice transplanted with SMT/F tumors and the activity is expressed as % response (6-10 days) 3 hours post injection at 5.0 mg/kg concentration; No response; assay type: functional, organism-based; parameters: dose 5 mg/kg; outline: as §1
[4] = target: T1, Albumin (Homo sapiens, UniProt P02768); assay: Binding affinity against Human serum albumin(Site I).
T1 sequence (P02768 whole entry): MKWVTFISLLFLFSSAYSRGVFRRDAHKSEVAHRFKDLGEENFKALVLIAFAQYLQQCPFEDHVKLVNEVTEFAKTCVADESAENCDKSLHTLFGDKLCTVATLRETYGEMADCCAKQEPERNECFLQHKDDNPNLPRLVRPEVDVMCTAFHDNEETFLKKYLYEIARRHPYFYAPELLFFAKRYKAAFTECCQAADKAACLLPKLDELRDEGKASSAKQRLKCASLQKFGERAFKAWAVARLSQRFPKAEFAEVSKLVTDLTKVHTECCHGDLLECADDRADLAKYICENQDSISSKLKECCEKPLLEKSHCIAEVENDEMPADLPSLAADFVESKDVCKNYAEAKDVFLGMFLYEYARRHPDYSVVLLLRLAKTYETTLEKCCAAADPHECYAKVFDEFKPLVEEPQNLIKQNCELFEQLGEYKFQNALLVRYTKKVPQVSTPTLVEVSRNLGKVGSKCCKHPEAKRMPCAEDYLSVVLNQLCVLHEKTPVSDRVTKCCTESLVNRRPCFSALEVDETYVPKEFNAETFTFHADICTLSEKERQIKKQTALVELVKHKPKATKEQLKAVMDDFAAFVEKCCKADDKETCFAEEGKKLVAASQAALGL
Outline: (§2)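 Fluorometric titration: HSA and sensitizer fixed at 1 × 10^-6 mol/L. Site probe varied 4 × 10^-7 to 2 × 10^-6 mol/L: DNSA for site I, read at 472 nm; DP for site II, read at 476 nm; excitation 340 nm. Incubated 4 °C, pH 7.0, 4 h, dark. Bound probe taken from standard curves of free probe (water) and HSA-bound probe (2.5 × 10^-5 mol/L HSA).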

[5] = tested on: Mus musculus; assay: The compound was tested in vivo for photosensitizing efficacy in DBA/2 Mice transplanted with SMT/F tumors and the activity is expressed as % response (16-20 days) 3 hours post injection at 5.0 mg/kg concentration; No response; assay type: functional, organism-based; parameters: dose 5 mg/kg; outline: as §1
[6] = tested on: Mus musculus; assay: The compound was tested in vivo for photosensitizing efficacy in DBA/2 Mice transplanted with SMT/F tumors and the activity is expressed as % response (11-15 days) 3 hours post injection at 5.0 mg/kg concentration; No response; assay type: functional, organism-based; parameters: dose 5 mg/kg; outline: as §1
[7] = tested on: Mus musculus; assay: The compound was tested in vivo for photosensitizing efficacy in DBA/2 Mice transplanted with SMT/F tumors and the activity is expressed as % response (21-25 days) 3 hours post injection at 5.0 mg/kg concentration; No response; assay type: functional, organism-based; parameters: dose 5 mg/kg; outline: as §1
[8] = tested on: Mus musculus; assay: The compound was tested in vivo for photosensitizing efficacy in DBA/2 Mice transplanted with SMT/F tumors and the activity is expressed as % response at (11-15 days) 3 hours post injection at 2.5 mg/kg concentration; assay type: functional; outline: as §1
[9] = tested on: Mus musculus; assay: The compound was tested in vivo for photosensitizing efficacy in DBA/2 Mice transplanted with SMT/F tumors and the activity is expressed as % response at (11-15 days) 24 hours post injection at 5 mg/kg concentration; No response; assay type: functional, organism-based; parameters: dose 5 mg/kg; outline: as §1
[10] = tested on: Mus musculus; assay: The compound was tested in vivo for photosensitizing efficacy in DBA/2 Mice transplanted with SMT/F tumors and the activity is expressed as % response at (6-10 days) 3 hours post injection at 2.5 mg/kg concentration; assay type: functional
Outline: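 SMT-F tumor piece (1 mm) from donor implanted subcutaneously by trocar into axilla of 5–7-week-old female DBA/2 HA-DD mice; treated at ~5 mm diameter. Sensitizer dissolved in 1% Tween 80/water, given iv; 3 h later restrained mouse's tumor illuminated with 135 J/cm2 laser light at in vivo long-wavelength absorption maximum. Tumor response scored over 30 days; six mice/group.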

[11] = tested on: Mus musculus; assay: The compound was tested in vivo for photosensitizing efficacy in DBA/2 Mice transplanted with SMT/F tumors and the activity is expressed as % response at (6-10 days) 24 hours post injection at 5 mg/kg concentration; No response; assay type: functional, organism-based; parameters: dose 5 mg/kg
[12] = target: T1, Albumin; assay: Binding affinity against Human serum albumin(Site II).; outline: as §2
[13] = tested on: Mus musculus; assay: The compound was tested in vivo for photosensitizing efficacy in DBA/2 Mice transplanted with SMT/F tumors and the activity is expressed as % response at (16-20 days) 3 hours post injection at 1 mg/kg concentration; assay type: functional; outline: as §1
[14] = tested on: Mus musculus; assay: The compound was tested in vivo for photosensitizing efficacy in DBA/2 Mice transplanted with SMT/F tumors and the activity is expressed as % response at (16-20 days) 24 hours post injection at 5 mg/kg concentration; No response; assay type: functional, organism-based; parameters: dose 5 mg/kg; outline: as §1
[15] = tested on: Mus musculus; assay: The compound was tested in vivo for photosensitizing efficacy in DBA/2 Mice transplanted with SMT/F tumors and the activity is expressed as % response at (11-15 days) 3 hours post injection at 1 mg/kg concentration; assay type: functional; outline: as §1
[16] = tested on: Mus musculus; assay: The compound was tested in vivo for photosensitizing efficacy in DBA/2 Mice transplanted with SMT/F tumors and the activity is expressed as % response at (1-5 days) 3 hours post injection at 2.5 mg/kg concentration; assay type: functional; outline: as §1
[17] = tested on: Mus musculus; assay: The compound was tested in vivo for photosensitizing efficacy in DBA/2 Mice transplanted with SMT/F tumors and the activity is expressed as % response at (21-25 days) 24 hours post injection at 5 mg/kg concentration; No response; assay type: functional, organism-based; parameters: dose 5 mg/kg; outline: as §1
[18] = tested on: Mus musculus; assay: The compound was tested in vivo for photosensitizing efficacy in DBA/2 Mice transplanted with SMT/F tumors and the activity is expressed as % response at (16-20 days) 3 hours post injection at 2.5 mg/kg concentration; assay type: functional; outline: as §1
[19] = tested on: Mus musculus; assay: The compound was tested in vivo for photosensitizing efficacy in DBA/2 Mice transplanted with SMT/F tumors and the activity is expressed as % response at (21-25 days) 3 hours post injection at 2.5 mg/kg concentration; assay type: functional; outline: as §1
[20] = tested on: Mus musculus; assay: The compound was tested in vivo for photosensitizing efficacy in DBA/2 Mice transplanted with SMT/F tumors and the activity is expressed as % response at (26-30 days) 3 hours post injection at 2.5 mg/kg concentration; assay type: functional
[21] = tested on: Mus musculus; assay: The compound was tested in vivo for photosensitizing efficacy in DBA/2 Mice transplanted with SMT/F tumors and the activity is expressed as % response at (26-30 days) 3 hours post injection at 1 mg/kg concentration; assay type: functional
[22] = tested on: Mus musculus; assay: The compound was tested in vivo for photosensitizing efficacy in DBA/2 Mice transplanted with SMT/F tumors and the activity is expressed as % response at (6-10 days) 3 hours post injection at 1 mg/kg concentration; assay type: functional
[23] = tested on: Mus musculus; assay: The compound was tested in vivo for photosensitizing efficacy in DBA/2 Mice transplanted with SMT/F tumors and the activity is expressed as % response at (26-30 days) 24 hours post injection at 5 mg/kg concentration; No response; assay type: functional, organism-based; parameters: dose 5 mg/kg
[24] = tested on: Mus musculus; assay: The compound was tested in vivo for photosensitizing efficacy in DBA/2 Mice transplanted with SMT/F tumors and the activity is expressed as % response at (1-5 days) 24 hours post injection at 5.0 mg/kg concentration; No response; assay type: functional, organism-based; parameters: dose 5 mg/kg; outline: as §1
[25] = tested on: Mus musculus; assay: The compound was tested in vivo for photosensitizing efficacy in DBA/2 Mice transplanted with SMT/F tumors and the activity is expressed as % response at (21-25 days) 3 hours post injection at 1 mg/kg concentration; assay type: functional; outline: as §1
[26] = tested on: Mus musculus; assay: The compound was tested in vivo for photosensitizing efficacy in DBA/2 Mice transplanted with SMT/F tumors and the activity is expressed as % response at (1-5 days) 3 hours post injection at 1 mg/kg concentration; assay type: functional; outline: as §1

Binding constant [4]: 500000 l M-1
Compound: CCc1c(C)c2[nH]c1cc1[nH]c(cc3nc4c(c5nc(c2C=O)[C@@H](C)[C@@H]5CCC(=O)OC)CCC4=C3C)C(O)(CC)C1(C)O (some centres not stated)
Response [1]: inactive
Response [2]: inactive
Response [3]: inactive
Response [5]: inactive
Response [6]: inactive
Response [7]: inactive

Binding constant [12]: 500000 l M-1
Binding constant [4]: 500000 l M-1
Compound: CCc1c(C)c2[nH]c1cc1[nH]c(cc3nc4c(c5nc(c2C=O)[C@@H](C)[C@@H]5CCC(=O)NC(CC(=O)OC(C)(C)C)C(=O)OC(C)(C)C)CCC4=C3C)C(=O)C1(C)CC (some centres not stated)
Response [8]: 60%
Response [9]: inactive
Response [10]: 100%
Response [11]: inactive
Response [13]: 60%
Response [14]: inactive
Response [15]: 60%
Response [16]: 100%
Response [17]: inactive
Response [18]: 60%
Response [19]: 60%
Response [20]: 60%
Response [21]: 50%
Response [22]: 80%
Response [23]: inactive
Response [24]: inactive
Response [25]: 50%
Response [26]: 100%
